From paper PMC4715766 (ACS Chemical Biology, 2015)

Experiments:
[1] = molecular target: DYNC1H1 (Homo sapiens, UniProt Q14204); assay: DYNC1H1 ATPase assay; assay type: biochemical
Summary of the method: (§1)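 Purified N-terminally SBP- and SNAP-tagged full-length human heavy chains; hydrolysis of γ-32P ATP measured at 37 °C under conditions kept linear from enzyme reaction curves. Single-dose screens used 50 μM in both assays (about 25 nM γ-32P ATP, duplicates), or 50 μM for DYNC1H1 and 15 μM for DYNC2H1 (two experiments). IC50 calculated from dose-response curves run in triplicate.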

[2] = test system: NIH-3T3 cell-derived line; assay: Ciliogenesis assay; assay type: cell-based, murine; details: 30 μM; 24 h
Summary of the method: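 NIH-3T3-derived cells were exposed to the test compound at 30 μM for 24 h, then fixed and immunostained for ARL13B. Primary cilium length was taken as the mean number of ARL13B-positive pixels per cell over at least 6 fields of view, about 800 cells per condition, reported ± s.e.m.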

[3] = test system: Hh signaling; assay: Hh signaling assay; assay type: cell-based, murine; details: ShhN-conditioned medium and compound for 30 h
[4] = molecular target: DYNC2H1 (Homo sapiens, UniProt Q8NCM8); assay: DYNC2H1 ATPase assay; assay type: biochemical
DYNC2H1, sequence (Q8NCM8 whole entry): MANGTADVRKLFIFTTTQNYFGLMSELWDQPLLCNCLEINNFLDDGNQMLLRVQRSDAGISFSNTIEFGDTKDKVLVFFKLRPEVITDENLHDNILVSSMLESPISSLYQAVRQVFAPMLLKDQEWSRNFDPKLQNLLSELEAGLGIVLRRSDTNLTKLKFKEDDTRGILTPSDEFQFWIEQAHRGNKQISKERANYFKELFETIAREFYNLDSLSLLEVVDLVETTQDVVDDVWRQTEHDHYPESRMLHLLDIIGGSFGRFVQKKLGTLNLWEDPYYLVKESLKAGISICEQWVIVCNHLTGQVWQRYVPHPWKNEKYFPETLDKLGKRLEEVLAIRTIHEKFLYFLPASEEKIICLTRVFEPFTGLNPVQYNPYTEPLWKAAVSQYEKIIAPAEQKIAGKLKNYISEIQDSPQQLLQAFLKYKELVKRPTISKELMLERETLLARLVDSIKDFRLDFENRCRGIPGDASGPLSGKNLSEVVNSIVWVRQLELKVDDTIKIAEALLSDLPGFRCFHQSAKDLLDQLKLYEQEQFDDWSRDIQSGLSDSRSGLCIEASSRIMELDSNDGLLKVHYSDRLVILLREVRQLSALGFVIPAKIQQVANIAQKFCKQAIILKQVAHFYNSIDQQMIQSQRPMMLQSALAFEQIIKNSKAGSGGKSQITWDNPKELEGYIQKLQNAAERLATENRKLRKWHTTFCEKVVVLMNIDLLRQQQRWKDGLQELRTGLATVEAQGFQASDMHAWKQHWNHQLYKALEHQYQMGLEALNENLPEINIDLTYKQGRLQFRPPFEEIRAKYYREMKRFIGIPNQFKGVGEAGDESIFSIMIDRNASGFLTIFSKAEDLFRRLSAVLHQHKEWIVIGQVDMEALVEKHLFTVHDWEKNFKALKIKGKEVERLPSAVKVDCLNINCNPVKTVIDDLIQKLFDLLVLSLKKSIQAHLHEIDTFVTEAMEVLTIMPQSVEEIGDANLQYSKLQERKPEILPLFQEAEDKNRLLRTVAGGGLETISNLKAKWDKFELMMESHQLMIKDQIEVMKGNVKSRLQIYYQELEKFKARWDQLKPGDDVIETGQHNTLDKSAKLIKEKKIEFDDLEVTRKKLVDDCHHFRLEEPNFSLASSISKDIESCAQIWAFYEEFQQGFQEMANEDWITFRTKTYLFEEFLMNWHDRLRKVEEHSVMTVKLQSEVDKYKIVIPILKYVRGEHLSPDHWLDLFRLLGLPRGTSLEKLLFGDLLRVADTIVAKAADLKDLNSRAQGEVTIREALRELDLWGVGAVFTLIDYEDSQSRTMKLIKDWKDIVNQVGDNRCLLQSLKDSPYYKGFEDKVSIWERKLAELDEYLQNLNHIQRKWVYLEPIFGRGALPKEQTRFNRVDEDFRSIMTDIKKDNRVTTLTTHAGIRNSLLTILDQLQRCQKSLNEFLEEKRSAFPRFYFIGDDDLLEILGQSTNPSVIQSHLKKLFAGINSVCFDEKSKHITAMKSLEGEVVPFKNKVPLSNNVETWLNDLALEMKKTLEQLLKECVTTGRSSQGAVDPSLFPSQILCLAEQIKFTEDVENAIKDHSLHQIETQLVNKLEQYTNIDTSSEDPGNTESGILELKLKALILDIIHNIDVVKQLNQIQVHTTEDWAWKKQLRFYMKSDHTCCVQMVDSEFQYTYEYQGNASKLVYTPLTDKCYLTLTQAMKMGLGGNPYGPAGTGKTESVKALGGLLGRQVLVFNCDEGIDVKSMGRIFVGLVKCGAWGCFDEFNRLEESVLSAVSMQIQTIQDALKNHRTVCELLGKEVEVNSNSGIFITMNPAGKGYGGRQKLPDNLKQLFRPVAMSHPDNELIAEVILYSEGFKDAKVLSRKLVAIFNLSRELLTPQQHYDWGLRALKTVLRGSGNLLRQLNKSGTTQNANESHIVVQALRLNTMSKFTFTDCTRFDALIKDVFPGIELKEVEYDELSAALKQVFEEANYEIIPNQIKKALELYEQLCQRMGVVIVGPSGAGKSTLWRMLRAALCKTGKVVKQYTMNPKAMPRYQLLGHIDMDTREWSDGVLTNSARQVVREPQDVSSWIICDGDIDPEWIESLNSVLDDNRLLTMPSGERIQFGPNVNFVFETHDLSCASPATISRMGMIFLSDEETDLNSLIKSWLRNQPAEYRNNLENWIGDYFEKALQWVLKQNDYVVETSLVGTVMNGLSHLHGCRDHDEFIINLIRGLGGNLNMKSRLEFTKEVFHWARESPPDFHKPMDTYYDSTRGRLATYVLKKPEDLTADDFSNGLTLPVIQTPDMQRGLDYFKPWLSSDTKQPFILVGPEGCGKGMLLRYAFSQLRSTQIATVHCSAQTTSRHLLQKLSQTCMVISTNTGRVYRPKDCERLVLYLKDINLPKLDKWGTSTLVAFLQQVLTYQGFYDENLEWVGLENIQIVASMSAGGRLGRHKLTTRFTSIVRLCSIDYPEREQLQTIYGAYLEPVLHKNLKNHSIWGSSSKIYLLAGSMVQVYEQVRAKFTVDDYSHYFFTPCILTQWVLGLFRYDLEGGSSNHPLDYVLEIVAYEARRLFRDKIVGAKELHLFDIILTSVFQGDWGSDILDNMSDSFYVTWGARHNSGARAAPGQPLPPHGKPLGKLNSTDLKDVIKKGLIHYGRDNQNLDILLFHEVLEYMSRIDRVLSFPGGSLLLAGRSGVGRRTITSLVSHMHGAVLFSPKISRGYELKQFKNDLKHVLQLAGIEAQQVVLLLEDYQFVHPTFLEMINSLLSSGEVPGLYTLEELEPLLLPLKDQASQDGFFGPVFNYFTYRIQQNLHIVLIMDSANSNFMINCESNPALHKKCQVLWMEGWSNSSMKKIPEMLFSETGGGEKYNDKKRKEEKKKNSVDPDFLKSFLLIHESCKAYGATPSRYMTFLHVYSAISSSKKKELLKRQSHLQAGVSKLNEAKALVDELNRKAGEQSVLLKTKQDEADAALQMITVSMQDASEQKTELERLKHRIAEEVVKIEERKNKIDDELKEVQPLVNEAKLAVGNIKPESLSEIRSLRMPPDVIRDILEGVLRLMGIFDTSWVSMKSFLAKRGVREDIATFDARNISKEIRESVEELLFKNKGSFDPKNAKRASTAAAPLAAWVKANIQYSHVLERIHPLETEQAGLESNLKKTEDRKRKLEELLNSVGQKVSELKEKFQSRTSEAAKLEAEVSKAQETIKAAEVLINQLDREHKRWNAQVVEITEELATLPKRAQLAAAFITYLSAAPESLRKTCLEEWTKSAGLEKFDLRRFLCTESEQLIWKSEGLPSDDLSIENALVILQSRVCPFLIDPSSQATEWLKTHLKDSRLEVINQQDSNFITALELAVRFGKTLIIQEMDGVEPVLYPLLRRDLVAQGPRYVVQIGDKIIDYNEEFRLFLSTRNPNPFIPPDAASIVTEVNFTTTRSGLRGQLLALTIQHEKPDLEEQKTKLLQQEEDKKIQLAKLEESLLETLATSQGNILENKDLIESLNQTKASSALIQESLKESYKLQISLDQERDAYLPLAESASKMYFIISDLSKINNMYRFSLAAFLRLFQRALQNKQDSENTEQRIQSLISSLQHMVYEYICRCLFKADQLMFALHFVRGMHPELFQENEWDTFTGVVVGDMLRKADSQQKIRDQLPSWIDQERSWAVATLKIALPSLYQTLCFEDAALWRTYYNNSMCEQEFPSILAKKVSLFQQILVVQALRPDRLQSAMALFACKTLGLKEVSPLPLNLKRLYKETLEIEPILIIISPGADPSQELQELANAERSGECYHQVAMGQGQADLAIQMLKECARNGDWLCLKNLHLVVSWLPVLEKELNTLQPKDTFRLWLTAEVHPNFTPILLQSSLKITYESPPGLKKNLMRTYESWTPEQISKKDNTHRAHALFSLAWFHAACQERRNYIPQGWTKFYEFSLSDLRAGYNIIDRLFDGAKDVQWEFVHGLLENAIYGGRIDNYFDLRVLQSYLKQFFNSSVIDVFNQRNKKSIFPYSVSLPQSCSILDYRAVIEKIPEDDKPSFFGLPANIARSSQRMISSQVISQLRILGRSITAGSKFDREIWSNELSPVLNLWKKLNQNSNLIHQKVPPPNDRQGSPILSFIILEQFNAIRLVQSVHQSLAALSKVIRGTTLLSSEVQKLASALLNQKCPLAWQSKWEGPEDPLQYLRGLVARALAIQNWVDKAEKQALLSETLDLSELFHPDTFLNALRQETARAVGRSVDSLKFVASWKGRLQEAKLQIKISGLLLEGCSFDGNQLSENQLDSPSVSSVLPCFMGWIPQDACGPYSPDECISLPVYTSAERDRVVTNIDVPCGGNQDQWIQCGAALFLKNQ
Summary of the method: as §1

[5] = test system: IMCD3 cells; assay: Real-time imaging of mNeonGreen-IFT88 movement; assay type: cell-based, murine; details: 15 μM
Summary of the method: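 Live IMCD3 cells expressing mNeonGreen-IFT88 were given 15 μM test compound or DMSO for 3 min and imaged in real time. Foci were tracked and classed as anterograde, retrograde or immobile, and their mean velocity and frequency were quantified from at least seven cilia across three independent experiments (± s.e.m.; P < 0.05 or 0.01).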

| IC50 [1] [µM] | IC50 [4] [µM] | SMILES | inhibition of ciliogenesis / primary cilium length [2] | inhibition of Hh signaling [3] | time to disruption of ciliary transport [5] [min] |
| --- | --- | --- | --- | --- | --- |
| 130 | 21 | CC(C)Oc1ccc2c(c1)NC(=C(C#N)C(=O)c1ccc(Cl)cc1Cl)NC2=O [analog 18] | Inhibition of ciliogenesis | Dose-dependent inhibition of Hh signaling |  |
|  |  | Cc1ccc(COc2ccc3c(c2)NC(=C(C#N)C(=O)c2ccc(Cl)cc2Cl)NC3=O)cc1 [analog 37] |  |  | ≤ 3 |
